Measurements: ChEMBL document CHEMBL3407418, “Fragment-based drug discovery of 2-thiazolidinones as BRD4 inhibitors: 2. Structure-based optimization” (J Med Chem, 2015)

What was measured:
CYP3A4 [1] = molecular target: T1, CYP3A4 (Homo sapiens, UniProt P08684); assay: Inhibition of CYP3A4 in human liver microsomes at 10 uM using midazolam substrate preincubated for 5 mins before NADPH addition and measured after 20 mins post NADPH addition; assay type: ADME; conditions: probe midazolam
How it was run: (§1)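 Human liver microsomes 0.2 mg/mL, 1 mmol NADPH, 100 mmol phosphate pH 7.4, probe cocktail (10 μM midazolam, 100 μM testosterone, 10 μM dextromethorphan, 20 μM diclofenac, 100 μM phenacetin, 100 μM mephenytoin), test compound 10 μM or PBS; organic solvent <1%. 5 min preincubation at 37 °C, NADPH-generating system start, 20 min reaction; inhibition from metabolite formation relative to PBS.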

CYP2D6 = CYP2D6 (Homo sapiens, UniProt P10635); assay: Inhibition of CYP2D6 in human liver microsomes at 10 uM using dextromethorphan substrate preincubated for 5 mins before NADPH addition and measured after 20 mins post NADPH addition; assay type: ADME; conditions: liver microsomes, probe dextromethorphan; how it was run: as §1
CYP1A2 = molecular target: T2, CYP1A2 (Homo sapiens, UniProt P05177); assay: Inhibition of CYP1A2 in human liver microsomes at 10 uM using phenacetin substrate preincubated for 5 mins before NADPH addition and measured after 20 mins post NADPH addition; assay type: ADME; conditions: probe phenacetin; how it was run: as §1
T2 sequence (P05177 whole entry): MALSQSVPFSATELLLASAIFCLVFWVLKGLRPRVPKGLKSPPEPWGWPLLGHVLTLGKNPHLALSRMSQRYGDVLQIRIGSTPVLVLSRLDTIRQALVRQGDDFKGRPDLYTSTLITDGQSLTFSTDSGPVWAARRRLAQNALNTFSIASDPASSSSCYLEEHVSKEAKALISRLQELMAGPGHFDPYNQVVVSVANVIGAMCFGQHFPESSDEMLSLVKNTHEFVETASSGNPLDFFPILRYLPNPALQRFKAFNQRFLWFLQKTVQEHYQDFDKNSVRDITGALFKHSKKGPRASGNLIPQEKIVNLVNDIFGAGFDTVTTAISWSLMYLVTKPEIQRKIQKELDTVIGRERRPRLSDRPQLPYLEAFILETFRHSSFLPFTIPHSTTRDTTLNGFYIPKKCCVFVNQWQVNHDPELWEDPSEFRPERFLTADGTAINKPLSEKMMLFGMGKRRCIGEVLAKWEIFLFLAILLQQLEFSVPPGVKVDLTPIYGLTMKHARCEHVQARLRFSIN

CYP3A4 [2] = molecular target: T1, CYP3A4; assay: Inhibition of CYP3A4 in human liver microsomes at 10 uM preincubated for 5 mins before NADPH addition and measured after 20 mins post NADPH addition; assay type: ADME
[3] = Growth inhibition of human MM1S cells after 72 hrs by CellTiter-Glo luminescent cell viability assay; conditions: MM1.S
Cytochrome P450 1A2 = molecular target: T3, Cytochrome P450 1A2 (Homo sapiens, UniProt P05177); assay: Time dependent inhibition of CYP1A2 in human liver microsomes at 10 uM using phenacetin substrate preincubated for 5 mins before NADPH addition and measured after 20 mins post NADPH addition; assay type: ADME
T3 sequence (P05177 whole entry): T2 sequence (P05177 whole entry)

Cytochrome P450 2C19 = Cytochrome P450 2C19 (Homo sapiens, UniProt P33261); assay: Time dependent inhibition of CYP2C19 in human liver microsomes at 10 uM using mephenytoin substrate preincubated for 5 mins before NADPH addition and measured after 20 mins post NADPH addition; assay type: ADME
HT-29 = assay: Growth inhibition of human HT-29 cells after 72 hrs by SRB assay; assay type: functional, cell-based; conditions: HT-29, 72 h
How it was run: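 HT-29 cells are grown in McCoy's 5A with 10% FBS at 37 °C, 5% CO2. DMSO stocks (0.01 mol/L) are diluted in normal saline just before use. Cells are treated in triplicate with gradient concentrations for 72 h at 37 °C.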

CYP2C19 = CYP2C19 (Homo sapiens, UniProt P33261); assay: Inhibition of CYP2C19 in human liver microsomes at 10 uM using mephenytoin substrate preincubated for 5 mins before NADPH addition and measured after 20 mins post NADPH addition; assay type: ADME; conditions: probe mephenytoin; how it was run: as §1
CYP2C9 = CYP2C9 (Homo sapiens, UniProt P11712); assay: (§2) Inhibition of CYP2C9 in human liver microsomes at 10 uM using diclofenac substrate preincubated for 5 mins before NADPH addition and measured after 20 mins post NADPH addition; assay type: ADME; conditions: liver microsomes, probe diclofenac; how it was run: as §1
MV4-11 = assay: Growth inhibition of human MV4-11 cells after 72 hrs by CellTiter-Glo luminescent cell viability assay; conditions: MV4-11, 72 h
Cytochrome P450 2C9 [4] = molecular target: T4, Cytochrome P450 2C9 (Homo sapiens, UniProt P11712); assay: Time dependent inhibition of CYP2C9 in human liver microsomes at 10 uM using diclofenac substrate preincubated for 5 mins before NADPH addition and measured after 20 mins post NADPH addition; assay type: ADME
Cytochrome P450 2D6 = Cytochrome P450 2D6 (Homo sapiens, UniProt P10635); assay: Time dependent inhibition of CYP2D6 in human liver microsomes at 10 uM using dextromethorphan substrate preincubated for 5 mins before NADPH addition and measured after 20 mins post NADPH addition; assay type: ADME
[5] = Stability in human liver microsomes assessed as clearance at 1 uM pre-incubated for 5 mins followed by NADPH addition and measured after 5 to 30 mins post NADPH addition by LC/MS/MS method; assay type: ADME; conditions: read-out: CLH
How it was run: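 Human liver microsomes (0.5 mg/mL) preincubated with 1 µM compound for 5 min at 37 °C in 0.1 M phosphate pH 7.4 with 1 mmol EDTA and 5 mmol MgCl2. Started with 1 mmol NADPH; sampled at 0, 5, 10 and 30 min. Quenched with equal volume of cold acetonitrile, vortexed, and centrifuged at 10,000 × g.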

[6] = molecular target: Bromodomain-containing protein 4 (Homo sapiens, UniProt O60885); assay: Inhibition of BRD4(1) (unknown origin) incubated for 4 hrs by (+)-JQ1 fluorescent ligand based fluorescence anisotrophy
Cytochrome P450 3A4 = Cytochrome P450 3A4 (Homo sapiens, UniProt P08684); assay: Time dependent inhibition of CYP3A4 in human liver microsomes at 10 uM using midazolam substrate preincubated for 5 mins before NADPH addition and measured after 20 mins post NADPH addition; assay type: ADME
Cytochrome P450 2C9 [7] = molecular target: T4, Cytochrome P450 2C9; assay: as §2; assay type: ADME; conditions: microsomes, 20 min, 10 µM; how it was run: as §1
[8] = molecular target: T5, ATPase family AAA domain-containing protein 2 (Homo sapiens) (UniProt Q6PL18); assay: Binding affinity to ATAD2 (unknown origin) assessed as increase in protein melting temperature at 50 umol by real-time PCR system based thermal shift assay
T5 sequence (whole entry): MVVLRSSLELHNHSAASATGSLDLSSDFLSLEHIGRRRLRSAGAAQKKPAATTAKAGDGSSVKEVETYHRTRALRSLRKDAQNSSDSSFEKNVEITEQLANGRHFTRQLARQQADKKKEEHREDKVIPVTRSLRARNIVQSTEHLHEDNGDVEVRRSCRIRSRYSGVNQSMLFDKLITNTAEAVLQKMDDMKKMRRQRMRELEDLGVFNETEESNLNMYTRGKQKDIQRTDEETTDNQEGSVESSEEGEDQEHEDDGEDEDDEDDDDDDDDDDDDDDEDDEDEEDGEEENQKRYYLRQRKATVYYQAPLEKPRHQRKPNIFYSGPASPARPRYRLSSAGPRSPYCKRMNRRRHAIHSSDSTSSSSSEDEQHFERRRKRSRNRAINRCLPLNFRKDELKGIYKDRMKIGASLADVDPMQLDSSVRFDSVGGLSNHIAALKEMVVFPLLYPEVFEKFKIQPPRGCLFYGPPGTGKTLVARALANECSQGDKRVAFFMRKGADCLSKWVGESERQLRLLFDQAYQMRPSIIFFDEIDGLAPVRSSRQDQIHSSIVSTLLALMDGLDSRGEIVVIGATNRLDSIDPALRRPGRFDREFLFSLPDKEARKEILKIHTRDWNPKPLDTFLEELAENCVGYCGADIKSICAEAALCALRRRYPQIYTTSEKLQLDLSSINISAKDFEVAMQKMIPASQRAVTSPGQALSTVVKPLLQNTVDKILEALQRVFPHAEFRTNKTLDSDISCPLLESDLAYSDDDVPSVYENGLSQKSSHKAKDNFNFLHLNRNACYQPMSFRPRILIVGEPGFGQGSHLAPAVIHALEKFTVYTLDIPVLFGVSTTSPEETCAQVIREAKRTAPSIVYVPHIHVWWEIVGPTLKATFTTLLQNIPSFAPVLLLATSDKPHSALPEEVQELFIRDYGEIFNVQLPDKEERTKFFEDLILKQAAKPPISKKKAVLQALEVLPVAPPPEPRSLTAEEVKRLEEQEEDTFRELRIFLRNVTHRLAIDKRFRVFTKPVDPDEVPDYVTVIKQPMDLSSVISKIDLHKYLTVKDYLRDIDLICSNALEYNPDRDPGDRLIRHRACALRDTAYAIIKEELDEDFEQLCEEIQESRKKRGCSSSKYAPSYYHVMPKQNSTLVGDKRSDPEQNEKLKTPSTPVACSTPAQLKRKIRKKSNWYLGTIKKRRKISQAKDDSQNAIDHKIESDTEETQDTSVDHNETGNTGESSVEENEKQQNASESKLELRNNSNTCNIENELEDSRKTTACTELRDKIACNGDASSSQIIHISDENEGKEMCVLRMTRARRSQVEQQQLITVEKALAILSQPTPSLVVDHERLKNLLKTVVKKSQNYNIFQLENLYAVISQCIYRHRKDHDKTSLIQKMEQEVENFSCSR
How it was run: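 Bromodomain proteins in 10 mmol HEPES pH 7.5, 500 mmol NaCl at 75 μg/mL final; compound at 50 µmol final; SYPRO Orange probe at 1:1000. Four replicates per protein mixture. Melt curve read on a real-time PCR instrument, heating 25 °C to 99 °C at 1 °C/min under continuous fluorescence reading; binding taken as the rise in protein melting temperature.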

T4 sequence (P11712 whole entry): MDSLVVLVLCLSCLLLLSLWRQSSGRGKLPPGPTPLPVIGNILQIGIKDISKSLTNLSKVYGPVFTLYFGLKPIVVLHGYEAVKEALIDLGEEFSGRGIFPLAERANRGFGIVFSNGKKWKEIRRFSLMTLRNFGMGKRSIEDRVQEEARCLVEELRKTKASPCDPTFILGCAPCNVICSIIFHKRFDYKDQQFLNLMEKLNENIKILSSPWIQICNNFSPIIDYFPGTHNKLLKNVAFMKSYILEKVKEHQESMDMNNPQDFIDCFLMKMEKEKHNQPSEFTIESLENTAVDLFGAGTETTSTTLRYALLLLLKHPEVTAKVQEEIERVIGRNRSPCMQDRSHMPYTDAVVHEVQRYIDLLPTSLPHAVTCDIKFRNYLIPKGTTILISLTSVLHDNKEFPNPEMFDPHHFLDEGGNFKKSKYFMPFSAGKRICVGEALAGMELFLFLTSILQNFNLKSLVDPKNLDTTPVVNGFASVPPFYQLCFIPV
Sequence of CYP2C9 (P11712 whole entry): as above
Sequence of CYP2C19 (P33261 whole entry): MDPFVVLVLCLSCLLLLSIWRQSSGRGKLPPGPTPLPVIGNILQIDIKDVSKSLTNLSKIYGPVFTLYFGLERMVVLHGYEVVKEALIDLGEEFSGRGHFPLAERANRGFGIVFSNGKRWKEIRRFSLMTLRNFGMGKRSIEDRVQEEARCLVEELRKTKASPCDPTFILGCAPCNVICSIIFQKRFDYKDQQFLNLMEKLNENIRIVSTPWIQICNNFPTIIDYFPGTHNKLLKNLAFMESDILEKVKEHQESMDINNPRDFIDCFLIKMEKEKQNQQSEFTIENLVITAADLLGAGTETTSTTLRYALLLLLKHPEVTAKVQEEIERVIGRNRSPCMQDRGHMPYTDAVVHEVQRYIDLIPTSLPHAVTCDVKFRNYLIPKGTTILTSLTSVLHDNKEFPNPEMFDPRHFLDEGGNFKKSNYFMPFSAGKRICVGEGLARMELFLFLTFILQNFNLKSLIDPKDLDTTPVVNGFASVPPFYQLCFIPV
Sequence of Cytochrome P450 2C19 (P33261 whole entry): as above
Sequence of CYP2D6 (P10635 whole entry): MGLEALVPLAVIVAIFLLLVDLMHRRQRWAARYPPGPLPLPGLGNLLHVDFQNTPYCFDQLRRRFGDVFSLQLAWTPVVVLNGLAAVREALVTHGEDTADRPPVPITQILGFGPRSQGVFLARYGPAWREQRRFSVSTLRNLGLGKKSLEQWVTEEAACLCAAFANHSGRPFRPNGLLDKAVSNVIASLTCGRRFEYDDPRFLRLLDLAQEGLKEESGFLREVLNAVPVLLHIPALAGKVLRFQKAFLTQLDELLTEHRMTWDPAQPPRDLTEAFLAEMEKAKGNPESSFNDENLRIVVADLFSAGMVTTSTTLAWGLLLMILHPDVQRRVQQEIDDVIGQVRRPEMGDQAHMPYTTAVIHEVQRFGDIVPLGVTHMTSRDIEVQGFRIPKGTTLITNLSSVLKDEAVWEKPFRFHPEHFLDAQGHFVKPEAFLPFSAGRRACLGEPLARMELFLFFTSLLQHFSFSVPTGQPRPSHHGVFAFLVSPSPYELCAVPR
Sequence of Cytochrome P450 2D6 (P10635 whole entry): as above
Sequence of Cytochrome P450 3A4 (P08684 whole entry): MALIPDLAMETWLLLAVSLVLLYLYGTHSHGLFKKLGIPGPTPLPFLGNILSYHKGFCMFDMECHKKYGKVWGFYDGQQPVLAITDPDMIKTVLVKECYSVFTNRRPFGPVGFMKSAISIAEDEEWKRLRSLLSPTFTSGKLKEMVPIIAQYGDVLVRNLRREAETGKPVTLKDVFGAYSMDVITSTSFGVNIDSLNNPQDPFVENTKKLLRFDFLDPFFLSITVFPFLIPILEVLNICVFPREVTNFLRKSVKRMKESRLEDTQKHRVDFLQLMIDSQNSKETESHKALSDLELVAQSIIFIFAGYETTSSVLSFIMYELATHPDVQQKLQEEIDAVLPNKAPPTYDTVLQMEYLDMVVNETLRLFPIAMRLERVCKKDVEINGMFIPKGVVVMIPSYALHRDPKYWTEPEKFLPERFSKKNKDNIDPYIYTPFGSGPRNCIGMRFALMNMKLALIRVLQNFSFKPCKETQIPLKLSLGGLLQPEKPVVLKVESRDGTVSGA
T1 sequence (P08684 whole entry): as above

`O=C(Nc1cc(-c2csc(=O)[nH]2)cc(S(=O)(=O)NC2CCCC2)c1)c1cccs1` gave an inhibition at 20 min, 10 µM (CYP3A4 [1]) of 17%, an inhibition at 20 min, 10 µM (CYP2D6) of 44% and an inhibition at 20 min, 10 µM (CYP1A2) of 45%. For the same compound, the inhibition at 20 min, 10 µM (CYP3A4 [2]) was 34%, the IC50 [3] was 3300 nM and the TDI (Cytochrome P450 1A2) was “Not Active”. For the same compound, the TDI (Cytochrome P450 2C19) was “Not Active”, the IC50 (HT-29) was 25200 nM and the inhibition at 20 min, 10 µM (CYP2C19) was 46%. For the same compound, the inhibition at 20 min, 10 µM (CYP2C9) was 57%, the IC50 (MV4-11) was 272 nM and the TDI (Cytochrome P450 2C9 [4]) was “Not Active”. The TDI (Cytochrome P450 2D6) was “Not Active”, the microsomal CLint at 1 µM [5] was 64 µL/min/mg and the IC50 [6] was 110 nM. The TDI (Cytochrome P450 3A4) was “Not Active”.
With `COc1cc2c(cc1-c1c(C)noc1C)ncc1[nH]c(=O)n([C@H](C)c3ccccn3)c12` the inhibition at 20 min, 10 µM (CYP3A4 [1]) was 21%, the inhibition at 20 min, 10 µM (CYP2D6) was 18% and the inhibition at 20 min, 10 µM (CYP1A2) was 18%. For the same compound, the inhibition at 20 min, 10 µM (CYP3A4 [2]) was 22%, the IC50 [3] was 299 nM and the TDI (Cytochrome P450 1A2) was “Not Active”. For the same compound, the TDI (Cytochrome P450 2C19) was “Not Active”, the IC50 (HT-29) was 945 nM and the inhibition at 20 min, 10 µM (CYP2C19) was 19%. The inhibition at 20 min, 10 µM (CYP2C9) was 33%, the IC50 (MV4-11) was 119 nM and the TDI (Cytochrome P450 2C9 [4]) was “Not Active”. For the same compound, the TDI (Cytochrome P450 2D6) was “Not Active” and the TDI (Cytochrome P450 3A4) was “Not Active”.
`CNc1cc(-c2csc(=O)[nH]2)cc(S(=O)(=O)NC2CCCC2)c1C` showed an inhibition at 20 min, 10 µM (CYP3A4 [1]) of 41%, an inhibition at 20 min, 10 µM (CYP2D6) of 36% and an inhibition at 20 min, 10 µM (CYP1A2) of 37%. The inhibition at 20 min, 10 µM (CYP3A4 [2]) was 47%, the IC50 [3] was 505 nM and the TDI (Cytochrome P450 1A2) was “Not Active”. The TDI (Cytochrome P450 2C19) was “Not Active”, the IC50 (HT-29) was 850 nM and the inhibition at 20 min, 10 µM (CYP2C19) was 17%. For the same compound, the “inhibition (INH)” value (Cytochrome P450 2C9 [7]) was “Not Active”, the IC50 (MV4-11) was 198 nM and the TDI (Cytochrome P450 2C9 [4]) was “Not Active”. For the same compound, the TDI (Cytochrome P450 2D6) was “Not Active”, the microsomal CLint at 1 µM [5] was 174 µL/min/mg and the IC50 [6] was 250 nM. For the same compound, the TDI (Cytochrome P450 3A4) was “Not Active”.
For `Cc1sc2c(c1C)C(c1ccc(Cl)cc1)=N[C@@H](CC(=O)OC(C)(C)C)c1nnc(C)n1-2`, the inhibition at 20 min, 10 µM (CYP3A4 [1]) was 30%, the inhibition at 20 min, 10 µM (CYP2D6) was 2% and the inhibition at 20 min, 10 µM (CYP1A2) was 2%. The inhibition at 20 min, 10 µM (CYP3A4 [2]) was 28%, the IC50 [3] was 109 nM and the ΔTm [8] was 1.04 °C. The TDI (Cytochrome P450 2C19) was “Active”, the IC50 (HT-29) was 104 nM and the inhibition at 20 min, 10 µM (CYP2C19) was 18%. The inhibition at 20 min, 10 µM (CYP2C9) was 18%, the IC50 (MV4-11) was 23 nM and the TDI (Cytochrome P450 2C9 [4]) was “Active”. The microsomal CLint at 1 µM [5] was 78 µL/min/mg.
